Test results published in paper PMC4079331 (Journal of Medicinal Chemistry, 2014).

Columns and labels:
[1] = test system: CLL patient cells; assay: In vitro activity against CLL patient cells, summary statements over cell lines; type: cell-based, human; details: for in vitro activity against CLL patient cells: result in words
How it was run: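 Primary CLL cells from consented patients, cultured in RPMI with 10% FBS and test compound at designated concentrations for 48 h (37 °C, 5% CO2). Viability is the DiOC6+/PI− fraction relative to untreated or vehicle control. EC50 and SE come from dose–response curves.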

[2] = Nonspecific protein binding, from recovery out of plasma and serum; type: in vitro ADME; details: result in words
How it was run: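 Test compound at 50 μM final (1% DMSO) in pooled female BALB/c mouse plasma or serum, or in human AB serum, incubated at 37 °C with gentle agitation. Aliquots taken at 0, 0.5, 1, 2, 8, 18 and 24 h were precipitated with CH3CN and centrifuged at 3000g for 10 min; supernatants were quantified by LCMS. Run in triplicate.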

[3] = Stability in mouse plasma; type: in vitro ADME; details: female, BALB/c, mouse plasma (pooled)
How it was run: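 Test compound at 50 μM final (1% DMSO) in pooled plasma from female BALB/c mice or human AB serum. Incubated at 37 °C with gentle agitation. Samples taken at 0, 0.5, 1, 2, 8, 18 and 24 h. Proteins precipitated with CH3CN, vortexed and centrifuged (3000g, 10 min, room temperature); supernatant analysed by LCMS. Run in triplicate.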

[4] = Phase I metabolism in human microsomes; type: in vitro ADME; details: 1 h incubation, 100 μM, NADPH
How it was run: (§1)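 Mouse or human microsomes (5 mg/mL protein final) in 0.1 M sodium phosphate pH 7.4 with 100 μM test compound (DMSO <1%), preincubated 5 min at 37 °C. Started with 1 mM NADPH and run 60 min at 37 °C. Stopped with MeOH and centrifuged; supernatant analysed by LCMS. Controls: zero time, no NADPH, boiled microsomes, and 7-ethoxycoumarin as CYP substrate.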

[5] = Phase I metabolism in mouse microsomes; type: in vitro ADME; details: 1 h incubation, 100 μM, NADPH
How it was run: as §1

[6] = test system: CLL2 (CLL patient cell line); assay: In vitro cytotoxicity against primary CLL patient cells CLL2; type: cell-based, human; details: for EC50: read-out: antitumor EC50 CLL2, Table 3, SE ±0.01 μM
[7] = test system: JVM-2 (ATCC leukemia cell line); assay: In vitro cytotoxicity against JVM-2; type: cell-based; details: read-out: antitumor EC50 JVM-2; Table 3; SE ±0.01 μM
[8] = test system: HeLa cell line; assay: HeLa cell viability by the MTT method; type: cell-based; details: read-out: antitumor EC50 HeLa; Table 3; SE ±0.01 μM
[9] = test system: CLL1 (CLL patient cell line); assay: In vitro cytotoxicity against primary CLL patient cells CLL1; type: cell-based, human; details: read-out: antitumor EC50 CLL1; Table 3; SE ±0.01 μM
[10] = Phase II glucuronidation in mouse S9 fractions; type: in vitro ADME
[11] = test system: CLL; details: read-out: EC50 against CLL; p53-independent activity; cited from earlier work
[12] = test system: KB nasopharyngeal tumor cells; details: in vitro cultured cells; from the literature, reference not given; cited from earlier work
[13] = Phase II glucuronidation in human S9 fractions; type: in vitro ADME

CN1C(=O)N[C@H]2[C@@H]3NC(=O)c4ccc(I)n4[C@@H]3C[C@]21O [1g, 13-Debromo-13-iodo-agelastatin A]
in vitro activity against CLL patient cells [1]: nanomolar

CN1C(=O)N[C@H]2[C@@H]3NC(=O)c4ccc(C(F)(F)F)n4[C@@H]3C[C@]21O [1j, 13-Debromo-13-trifluoromethyl-agelastatin A]
in vitro activity against CLL patient cells [1]: nanomolar | nonspecific protein binding [2]: relatively low | recovery at 24 h, 50 μM [3]: 65 to 90% | metabolism by cytochrome P450 enzymes, recovery from supernatant (LCMS) [4]: quantitative recovery | metabolism by cytochrome P450 enzymes, recovery from supernatant (LCMS) [5]: quantitative recovery

CN1C(=O)N[C@H]2[C@@H]3NC(=O)c4cc(Cl)c(Cl)n4[C@@H]3C[C@]21O [1e, 13-Debromo-13,14-dichloro-agelastatin A]
in vitro activity against CLL patient cells [1]: nanomolar

O-(2′-Methoxyethyl)-agelastatin A [4c]
EC50 [6]: 9.39 µM | EC50 [7]: 21.1 µM

CN1C(=O)N[C@H]2[C@@H]3NC(=O)c4cccn4[C@@H]3C[C@]21O [1p, 13-Debromo-agelastatin A]
loss of activity on removal of Br from C-13 ([6]; compared with 1a): 25 fold | metabolism by cytochrome P450 enzymes, recovery from supernatant (LCMS) [4]: near quantitative recovery | metabolism by cytochrome P450 enzymes, recovery from supernatant (LCMS) [5]: near quantitative recovery

CCOc1ccc2ccc(=O)oc2c1 [7-ethoxycoumarin, reference compound]
metabolism by cytochrome P450 enzymes, recovery from supernatant (LCMS) [4]: metabolized | metabolism by cytochrome P450 enzymes, recovery from supernatant (LCMS) [5]: metabolized

CN1C(=O)N[C@H]2[C@@H]3NC(=O)c4ccc(Cl)n4[C@@H]3C[C@]21O [1d, 13-Debromo-13-chloro-agelastatin A]
in vitro activity against CLL patient cells [1]: nanomolar

CN1C(=O)N[C@H]2[C@@H]3NC(=O)c4ccc(C#N)n4[C@@H]3C[C@]21O [1n, 13-Debromo-13-cyano-agelastatin A]
in vitro activity against CLL patient cells [1]: nanomolar

O-Methyl-agelastatin A [4b]
EC50 [6]: 28.8 µM | EC50 [7]: 429 µM | EC50 [8]: 91.4 µM | EC50 [9]: 867 µM

CN1C(=O)N[C@H]2[C@@H]3NC(=O)c4ccc(Br)n4[C@@H]3C[C@]21O [1a, (−)-Agelastatin A]
EC50 ([1]; read-out: EC50, CLL activity, range over the cell lines tested): 0.11 to 0.31 µM | formation of glucuronides [10]: No formation of glucoronides was detected | EC50 [11]: 0.06 to 0.1 µM | nonspecific protein binding [2]: relatively low | IC50, growth of KB nasopharyngeal tumor cells [12]: 0.5–1 μg mL^–1 | metabolism by cytochrome P450 enzymes, recovery from supernatant (LCMS) [4]: quantitative recovery | metabolism by cytochrome P450 enzymes, recovery from supernatant (LCMS) [5]: quantitative recovery | formation of glucuronides [13]: No formation of glucoronides was detected
